This note sets out measurements from PubChem BioAssay AID623874 (Vanderbilt Specialized Chemistry Center, 2012).

The assay concerns the target Metabotropic glutamate receptor 1 (Rattus norvegicus) (UniProt P23385). The assay can be described thus: rat mGlu1 modulation, glutamate curve fold shift, SAR follow-up, selectivity assay for mGlu4 PAM lead optimization, cell-based, calcium flux (AID 623874). Conditions: rat mGlu1 cells, Fluo-4 calcium flux, glutamate CRC shift; at 10 µM. The essentials: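 test system = Fluo-4-loaded cells | medium = HEPES-buffered HBSS plus probenecid, pH 7.3 | dosing = single test compound dose, 10 µM final | reagent = glutamate as agonist, added after test compound | measured by = Fluo-4 calcium fluorescence | timing = ~2.5 min compound exposure before agonist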
In general terms: Calcium assays in cells follow changes in intracellular calcium, usually with a dye or a luminescent sensor.

Calls of active or inactive are those of the source.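 The calls were made as follows: active = glutamate fold shift at least 2 as enhancer or at most 0.5 as blocker, actives on both sides; inactive = the rest.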

Metabotropic glutamate receptor 1 (Rattus norvegicus), sequence (P23385 whole entry, looked up): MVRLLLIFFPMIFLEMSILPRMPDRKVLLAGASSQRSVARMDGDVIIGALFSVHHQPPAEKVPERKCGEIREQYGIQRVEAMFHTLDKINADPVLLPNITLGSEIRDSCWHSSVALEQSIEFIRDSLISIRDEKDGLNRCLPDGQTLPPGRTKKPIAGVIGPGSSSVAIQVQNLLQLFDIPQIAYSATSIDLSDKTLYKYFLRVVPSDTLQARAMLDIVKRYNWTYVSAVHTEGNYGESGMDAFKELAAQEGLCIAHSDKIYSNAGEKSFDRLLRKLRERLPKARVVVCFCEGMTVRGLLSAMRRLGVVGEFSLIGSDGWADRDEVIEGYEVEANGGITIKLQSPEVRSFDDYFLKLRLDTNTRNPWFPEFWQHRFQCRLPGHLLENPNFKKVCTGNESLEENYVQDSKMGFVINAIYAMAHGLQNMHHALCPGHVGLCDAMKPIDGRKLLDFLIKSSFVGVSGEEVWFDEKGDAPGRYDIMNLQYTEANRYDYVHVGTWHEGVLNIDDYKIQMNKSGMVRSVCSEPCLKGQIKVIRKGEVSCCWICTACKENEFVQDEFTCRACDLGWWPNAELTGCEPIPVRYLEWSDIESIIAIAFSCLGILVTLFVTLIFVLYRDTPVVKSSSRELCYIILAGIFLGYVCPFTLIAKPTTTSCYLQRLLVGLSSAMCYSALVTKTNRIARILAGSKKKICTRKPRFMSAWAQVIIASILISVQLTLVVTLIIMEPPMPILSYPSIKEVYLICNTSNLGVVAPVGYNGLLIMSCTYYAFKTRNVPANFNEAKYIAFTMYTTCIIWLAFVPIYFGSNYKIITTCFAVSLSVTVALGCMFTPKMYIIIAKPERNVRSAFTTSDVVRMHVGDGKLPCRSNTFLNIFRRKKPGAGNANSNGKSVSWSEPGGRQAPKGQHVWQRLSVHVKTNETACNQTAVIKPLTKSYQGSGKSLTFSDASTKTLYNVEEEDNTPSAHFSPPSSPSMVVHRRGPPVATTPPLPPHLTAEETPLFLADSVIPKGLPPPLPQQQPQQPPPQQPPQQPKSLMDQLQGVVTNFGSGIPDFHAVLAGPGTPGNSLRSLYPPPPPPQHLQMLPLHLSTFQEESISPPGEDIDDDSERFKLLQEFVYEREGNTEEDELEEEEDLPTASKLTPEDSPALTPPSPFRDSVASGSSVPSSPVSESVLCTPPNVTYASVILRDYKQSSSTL

Regarding `O=C(Nc1cccc(Cl)c1)c1ccccn1`, the fold shift is 1.17 (inactive).
